Measured values published in ChEMBL document CHEMBL4613213, “Anibamine and Its Analogues: Potent Antiplasmodial Agents from Aniba citrifolia” (J Nat Prod, 2020).
Activity calls are given as the source filed them. The rule behind the calls is not given here.

Columns and labels:
[1] = tested on: Plasmodium falciparum; assay: Antiplasmodial activity against Plasmodium falciparum Dd2 assessed as reduction in parasite growth after 72 hrs by SYBR Green 1 staining based assay; assay type: functional, organism-based
Outline: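 Dd2 cultures started at ring stage, 1% hematocrit and 1% parasitemia. Grown 72 h at 37 °C in 5% CO2/5% O2/90% N2 across increasing drug concentrations. Viability read by SYBR Green I DNA quantitation in lysis buffer. IC50 from nonlinear regression; mean of three independent determinations, each in triplicate, ± SEM.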

[2] = tested on: Plasmodium falciparum; assay: Antiplasmodial activity against Plasmodium falciparum Dd2 schizonts form infected in erythrocytes assessed as reduction in reinvasion at 1 uM after 6 hrs by Giemsa staining based light microscopic method; assay type: functional, organism-based
Outline: (§1)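 Compound added at schizont stage (40–42 post-invasion). Morphology assessed on Giemsa-stained thin blood smears at 6, 24 and 48 h of treatment and compared with untreated controls. Two or more independent experiments.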

[3] = Hemolytic activity in human RBC; assay type: cell-based, Erythrocyte; conditions: human red blood cells (erythrocytes)
[4] = tested on: Plasmodium falciparum; assay: Antiplasmodial activity against Plasmodium falciparum Dd2 schizonts form infected in erythrocytes assessed as reduction in trophozoites formation at 1 uM after 48 hrs by Giemsa staining based light microscopic method; assay type: functional, organism-based; outline: as §1
[5] = tested on: Plasmodium falciparum; assay: Antiplasmodial activity against Plasmodium falciparum Dd2 schizonts form infected in erythrocytes assessed as reduction in parasite growth at 1 uM after 6 hrs by Giemsa staining based light microscopic method; assay type: functional, organism-based; outline: as §1
[6] = tested on: Plasmodium falciparum; assay: Antiplasmodial activity against Plasmodium falciparum Dd2 schizonts form infected in erythrocytes assessed as reduction in ring stage formation at 1 uM after 6 hrs by Giemsa staining based light microscopic method; assay type: functional, organism-based; outline: as §1
[7] = tested on: Plasmodium falciparum; assay: Antiplasmodial activity against Plasmodium falciparum Dd2 schizonts form infected in erythrocytes assessed as morphological defects formation at 1 uM after 48 hrs by Giemsa staining based light microscopic method; assay type: functional, organism-based; outline: as §1
[8] = tested on: A2780; assay: Cytotoxicity against human A2780 cells assessed as reduction in cell viability after 2 days by AlamarBlue assay; assay type: ADME, cell-based; conditions: A2780, 48 h
[9] = tested on: Plasmodium falciparum; assay: Antiplasmodial activity against Plasmodium falciparum Dd2 schizonts form infected in erythrocytes assessed as reduction in ring stage formation at 0.5 uM after 6 hrs by Giemsa staining based light microscopic method; assay type: functional, organism-based; outline: as §1
[10] = tested on: Plasmodium falciparum; assay: Antiplasmodial activity against Plasmodium falciparum Dd2 ring stage form infected in erythrocytes assessed as reduction in reinvasion at 0.5 uM after 48 to 72 hrs by Giemsa staining based light microscopic method; assay type: functional, organism-based
Outline: (§2)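 Compound added at ring stage (2–4 h post-invasion). Development followed on Giemsa-stained thin blood smears after 6, 24, 48 and 72 h of treatment and compared with untreated controls. Two or more independent experiments.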

[11] = tested on: Plasmodium falciparum; assay: Antiplasmodial activity against Plasmodium falciparum Dd2 schizonts form infected in erythrocytes assessed as reduction in reinvasion at 0.5 uM after 6 hrs by Giemsa staining based light microscopic method; assay type: functional, organism-based; outline: as §1
[12] = tested on: Plasmodium falciparum; assay: Antiplasmodial activity against Plasmodium falciparum Dd2 schizonts form infected in erythrocytes assessed as reduction in parasite growth at 0.5 uM after 6 hrs by Giemsa staining based light microscopic method; assay type: functional, organism-based; outline: as §1
[13] = tested on: Plasmodium falciparum; assay: Antiplasmodial activity against Plasmodium falciparum Dd2 ring stage form infected in erythrocytes assessed as reduction in parasite growth at 0.5 uM after 6 to 72 hrs by Giemsa staining based light microscopic method; assay type: functional, organism-based; outline: as §2
[14] = tested on: Plasmodium falciparum; assay: Antiplasmodial activity against Plasmodium falciparum Dd2 schizonts form infected in erythrocytes assessed as morphological defects at 0.5 uM after 48 hrs by Giemsa staining based light microscopic method; assay type: functional, organism-based; outline: as §1
[15] = tested on: Plasmodium falciparum; assay: Antiplasmodial activity against Plasmodium falciparum Dd2 schizonts form infected in erythrocytes assessed as reduction in trophozoites formation at 0.5 uM after 48 hrs by Giemsa staining based light microscopic method; assay type: functional, organism-based; outline: as §1
[16] = Cytotoxicity against mouse 3T3 cells by neutral red uptake assay; assay type: cell-based; conditions: NIH3T3 cells, read-out: TC50 (the source's name)
[17] = Plasmodium falciparum, Dd2, 72 h, read-out: IC50

`CCCCCCCC/C=C\c1c(C)cc(CCCOC)nc1C` gave an IC50 [1, 17] of 6.3 µM.

Work on `CCCCCCCC/C=C\c1c(CCCOC)nc(C)c(/C=C/CCCCCCCC)c1C` yielded an IC50 [1, 17] of over 20 µM.

With `CCCCCCCCCCc1c(C)c(CCCCCCCCCC)c2[n+](c1C)CCCCC2` the Activity [2] was “inactive”, the HC50 [3] was over 58 µM and the IC50 [1, 17] was 0.077 µM. The Activity [4] was “Active”, the Activity [5] was “inactive” and the Activity [6] was “inactive”. For the same compound, the Activity [7] was “Active”.

With `CCCCCCCC/C=C/c1c(C)cc(CCCOC)nc1C` the IC50 [1, 17] was 6.7 µM.

For `C=CC[C@@]12C=C(OC)C(=O)[C@@H]([C@H](c3ccc4c(c3)OCO4)[C@H]1C)[C@H]2O`, the IC50 [1] was “Not Active” and the IC50 [8] was 10 to 50 µM.

For `CCCCCCCCCCc1c(C)cc(C)[n+]2c1CCC2`, the Activity [9] was “inactive”, the IC50 [1, 17] was 0.06 µM and the Activity [10] was “inactive”. The Activity [11] was “inactive”, the Activity [12] was “inactive” and the Activity [13] was “inactive”.

In the case of `C=CCOc1cc2c(cc1OC)[C@H](C)[C@@H](c1ccc3c(c1)OCO3)O2`, the IC50 [1, 17] is reported as 30 µM and the IC50 [8] is reported as 10 to 50 µM.

With `C=CC[C@@]12C=C(OC)C(=O)[C@@H]([C@@H](c3ccc4c(c3)OCO4)[C@@H]1C)[C@@H]2O` the IC50 [1, 17] was over 100 µM and the IC50 [8] was 10 to 50 µM.

In the case of `CCCCCCCC/C=C/c1c(C)c(/C=C/CCCCCCCC)c2[n+](c1C)CCC2`, the Activity [14] is reported as “Active”, the Activity [15] is reported as “Active” and the Activity [9] is reported as “inactive”. For the same compound, the HC50 [3] was over 58 µM, the IC50 [1, 17] was 0.096 µM and the Activity [11] was “inactive”. For the same compound, the Activity [12] was “inactive”.

For `CCCCCCCC/C=C\c1c(C)c(/C=C\CCCCCCCC)c2[n+](c1C)CCC2` [ANIBAMINE], the IC50 [1, 17] was 0.17 µM, the IC50 [8] was 0.223 µM and the CC50 [16] was over 22 µM.

For `CCCCCCCCCCc1c(C)cc(CCCOC)nc1C`, the IC50 [1, 17] was 5.3 µM.

With `CCCCCCCC/C=C\c1c(C)nc(CCCOC)c(/C=C/CCCCCCCC)c1C` the IC50 [1, 17] was over 20 µM.

With `C=CC[C@@]1(OC)C=C2C(=CC1=O)O[C@H](c1ccc3c(c1)OCO3)[C@H]2C` the IC50 [1] was “Not Active” and the IC50 [8] was 10 to 50 µM.

Work on `CCCCCCCCCCc1c(C)nc(CCCOC)c(CCCCCCCCCC)c1C` yielded an IC50 [1, 17] of over 20 µM.

In the case of `CCCCCCCC/C=C\c1c(C)c(/C=C\CCCCCCCC)c2[n+](c1C)CCCCC2`, the Activity [14] is reported as “Active”, the Activity [15] is reported as “Active” and the Activity [9] is reported as “inactive”. For the same compound, the HC50 [3] was over 58 µM, the IC50 [1, 17] was 0.067 µM and the Activity [11] was “inactive”. The Activity [12] was “inactive”.

Compound `C=CC[C@@]12C=C(OC)C(=O)C=C1O[C@H](c1ccc3c(c1)OCO3)[C@H]2C` has an IC50 [1, 17] of over 30 µM and an IC50 [8] of 10 to 50 µM.

With `CCCCCCCCCCc1c(C)c(CCCCCCCCCC)c2[n+](c1C)CCCC2` the Activity [14] was “Active”, the Activity [15] was “Active” and the Activity [9] was “inactive”. The HC50 [3] was over 58 µM, the IC50 [1, 17] was 0.058 µM and the Activity [11] was “inactive”. The Activity [12] was “inactive”.

In the case of `C.C=CC[C@]1(C(=O)OC)CC(=O)C[C@H](c2ccc3c(c2)OCO3)[C@H]1C`, the IC50 [1, 17] is reported as over 100 µM and the IC50 [8] is reported as over 10 µM.

Compound `CCCCCCCC/C=C/c1c(C)c(CCCCCCCCCC)c2[n+](c1C)CCC2` has an IC50 [1, 17] of 0.244 µM and an IC50 [8] of 0.241 µM.

`CCCCCCCC/C=C/c1c(C)nc(CCCOC)c(/C=C/CCCCCCCC)c1C` showed an IC50 [1, 17] of over 20 µM.
